A word on the IC99: it is the concentration at which the effect reaches the 99% level. Read a high IC99 as weaker potency. A word on the IC50: it is the concentration that inhibits the measured activity by half. A low value points to inhibition by little substance.

Results on nine compounds are retold here after ChEMBL document CHEMBL1138023, “Macrocyclic ketone analogues of halichondrin B” (Bioorg Med Chem Lett, 2004).

Test [1] relates to U-937. Kind of test: In vitro inhibitory concentration required to inhibit the growth of U937 cells was determined at 0 hr by mitotic block reversibility assay. It is filed as functional. To be noted: Homo sapiens, U-937, 0 h.
A short description of test [2]: In vitro reversibility ratio in U937 cells. In kind it is functional, U-937. In a few lines:
(§1)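 Human histiocytic lymphoma U937 cells, read by flow cytometry. Scores whether a complete mitotic block is maintained 10 h after drug washout.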

The next test relates to P388. Kind of test: Fold resistance calculated as the inhibition concentration ratio between retrovirally transformed murine P388/VMDRC.04 and parental P388 cells. In kind it is functional. A digest of the protocol:
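Readout of P-glycoprotein (PgP) susceptibility: IC50 in the retrovirally transformed P388/VMDRC.04 line divided by IC50 in parental P388 cells, giving fold resistance.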

In test [3] the test system is U-937. Nature of the test: In vitro inhibitory concentration required to inhibit the growth of U937 cells was determined at 10 hr by mitotic block reversibility assay. In kind it is functional. To be noted: Homo sapiens, U-937, 10 h. In a few lines: as §1
A further test deals with DLD-1. Nature of the test: In vitro inhibitory concentration required to inhibit the growth of DLD-1 cells under continuous exposure conditions for 3-4 days. In kind it is functional, cell-based. To be noted: Homo sapiens. A digest of the protocol:
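Human colon cancer DLD-1 cells grown under continuous drug exposure for 3–4 days. Growth inhibition measured and IC50 reported ± SEM, n = number of experiments.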

Each structure is given as a SMILES string.

Turning to `C=C1C[C@@H]2CC[C@@]34C[C@@H]5O[C@@H]6C(O[C@H]7CC[C@H](CC(=O)C[C@@H]8[C@@H](OC)[C@@H](C[C@H](O)CN9CCOCC9)O[C@H]8C[C@H]8O[C@@H](CC[C@@H]1O2)C[C@@H](C)C8=C)O[C@@H]7[C@@H]6O3)[C@H]5O4`, the IC99 in the test on U-937 [1] stood at 0.003 µM; with U-937 [3] it was 0.02 µM. Also, the Reversibility ratio in test [2] is on record as 7. Further, the FR in the test with P388 is listed as 4.7. In the test with DLD-1, this compound returned an IC50 of 0.43 nM.

In the case of `C=C1C[C@@H]2CC[C@@]34C[C@@H]5O[C@@H]6C(O[C@H]7CC[C@H](CC(=O)C[C@@H]8[C@@H](OC)[C@@H](C[C@H](O)CS(=O)(=O)c9ccc(Cl)cc9)O[C@H]8C[C@H]8O[C@@H](CC[C@@H]1O2)C[C@@H](C)C8=C)O[C@@H]7[C@@H]6O3)[C@H]5O4`, the IC99 worked out at 0.003 µM in the test with U-937 [1] and 0.03 µM in the test on U-937 [3]. The Reversibility ratio in test [2] is 10. Besides, the FR in the test on P388 is on record as 3.2. Besides, in the test with DLD-1, the IC50 amounted to 0.66 nM.

`C=C1C[C@@H]2CC[C@@]34C[C@@H]5O[C@@H]6C(O[C@H]7CC[C@H](CC(=O)C[C@@H]8[C@@H](OC)[C@@H](C[C@H](O)CNC)O[C@H]8C[C@H]8O[C@@H](CC[C@@H]1O2)C[C@@H](C)C8=C)O[C@@H]7[C@@H]6O3)[C@H]5O4`: the IC99 with U-937 [1] and in the test on U-937 [3] was 0.01 µM each time. In addition, the Reversibility ratio in test [2] came to 1. For the same compound, the FR with P388 was 7. The same compound gave an IC50 in the test with DLD-1 of 3.3 nM.

Turning to `C=C1C[C@@H]2CC[C@@]34C[C@@H]5O[C@@H]6C(O[C@H]7CC[C@H](CC(=O)C[C@@H]8[C@@H](OC)[C@@H](C[C@H](O)CS(=O)(=O)c9ccc(OC)cc9)O[C@H]8C[C@H]8O[C@@H](CC[C@@H]1O2)C[C@@H](C)C8=C)O[C@@H]7[C@@H]6O3)[C@H]5O4`, the concentration for an effect of 99% (IC99) in the test with U-937 [1] came to 0.003 µM; in the test with U-937 [3], 0.03 µM. In addition, the Reversibility ratio in test [2] worked out at 10. The FR in the test on P388 is on record as 3.4. Inhibition in the test on DLD-1 was half-maximal at 0.74 nM (IC50).

Regarding `C=C1C[C@@H]2CC[C@@]34C[C@@H]5O[C@@H]6C(O[C@H]7CC[C@H](CC(=O)C[C@@H]8[C@@H](OC)[C@@H](C[C@H](O)CN(C)C)O[C@H]8C[C@H]8O[C@@H](CC[C@@H]1O2)C[C@@H](C)C8=C)O[C@@H]7[C@@H]6O3)[C@H]5O4`, the IC99 in the test on U-937 [1] is 0.001 µM; in the test on U-937 [3], 0.01 µM. Further, in test [2], the Reversibility ratio is on record as 10. Besides, the FR in the test with P388 is 22. The compound further gave an IC50 in the test with DLD-1 of 1.2 nM.

For `C=C1C[C@@H]2CC[C@@]34C[C@@H]5O[C@@H]6C(O[C@H]7CC[C@H](CC(=O)C[C@@H]8[C@@H](OC)[C@@H](C[C@H](O)CN9CCCCC9)O[C@H]8C[C@H]8O[C@@H](CC[C@@H]1O2)C[C@@H](C)C8=C)O[C@@H]7[C@@H]6O3)[C@H]5O4`, the results for the IC99 in the test with U-937 [1] and with U-937 [3] were 0.001 µM and 0.01 µM, respectively. In addition, the Reversibility ratio in test [2] is on record as 10. Further, in the test on P388, the FR is 17. The same compound gave an IC50 in the test with DLD-1 of 0.47 nM.

On to `C=C1C[C@@H]2CC[C@@]34C[C@@H]5O[C@@H]6C(O[C@H]7CC[C@H](CC(=O)C[C@@H]8[C@@H](OC)[C@@H](C[C@H](O)CNC(=O)C(=O)c9ccccc9)O[C@H]8C[C@H]8O[C@@H](CC[C@@H]1O2)C[C@@H](C)C8=C)O[C@@H]7[C@@H]6O3)[C@H]5O4`, for which the IC99 in the test on U-937 [1] turned out to be 0.003 µM; in the test with U-937 [3], 0.01 µM. For the same compound, the Reversibility ratio in test [2] worked out at 3. The FR with P388 is recorded as 3.6. Moreover, in the test on DLD-1, the IC50 is 0.87 nM.

Take `C=C1C[C@@H]2CC[C@@]34C[C@@H]5O[C@@H]6C(O[C@H]7CC[C@H](CC(=O)C[C@@H]8[C@@H](OC)[C@@H](C[C@H](O)CNC(=O)c9ccc(Cl)cc9)O[C@H]8C[C@H]8O[C@@H](CC[C@@H]1O2)C[C@@H](C)C8=C)O[C@@H]7[C@@H]6O3)[C@H]5O4`: the IC99 in the test on U-937 [1] was 0.003 µM; with U-937 [3], 0.02 µM. Besides, in test [2], the Reversibility ratio is reported as 7. Further, in the test on P388, the FR is given as 5.9. The compound also displayed an IC50 in the test on DLD-1 of 0.69 nM.

Regarding `C=C1C[C@@H]2CC[C@@]34C[C@@H]5O[C@@H]6C(O[C@H]7CC[C@H](CC(=O)C[C@@H]8[C@@H](OC)[C@@H](C[C@H](O)CNC(=O)c9cc(OC)c(OC)c(OC)c9)O[C@H]8C[C@H]8O[C@@H](CC[C@@H]1O2)C[C@@H](C)C8=C)O[C@@H]7[C@@H]6O3)[C@H]5O4`, the figures for the IC99 with U-937 [1] and in the test on U-937 [3] were 0.002 µM and 0.01 µM, respectively. The Reversibility ratio in test [2] is recorded as 5. Further, in the test with P388, the FR was 20. The compound further returned an IC50 with DLD-1 of 0.72 nM.
